We go through 14 compounds from PubChem BioAssay.

Test [1] can be described thus: inhibitors of TNFa-induced NFkB p65 translocation, primary screen, imaging, HUVEC, MLSMR starter and 10KST1 sets (AID 438;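 active = inhibition above 20% together with a positive visual image hit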;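 also: compound added about 3h40 before a 20 min TNFalpha stimulation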;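 as to inhibition: signal is the nuclear over cytoplasmic p65 intensity ratio per well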). Particulars: HUVEC TNFa-induced p65 nuclear translocation; cell count: measured here: nuclei count (cytotoxicity indicator), at 2.08 µM; inhibition: at 2 µM, stronger effect = higher value, 0% TNFa-plus-vehicle, 100% no-TNFa wells.
Test [2] in a line: inhibitors of mutant huntingtin aggregation, primary screen, imaging, exon1htt(103Q)mCFP cells, high-content imaging (AID 483;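 active = visual image review flags a hit and inhibition of aggregation exceeds 20%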;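 also: compound exposure lasted 3 days before fixation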;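 as to nuclei count: percent of the per-plate median nuclei count of sample wells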). The conditions noted are these: exon1htt(103Q)mCFP cell line, aggregate imaging, at 2 µM; inhibition of aggregation: stronger effect = higher value; nuclei count: measured here: cell count, toxicity.
A short description of test [3]: inhibitors of E-selectin induction by TNFa, primary screen, imaging, HUVEC, immunofluorescence, MLSMR starter and 10KST1 sets (AID 487).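 As to inhibition: signal is fraction of cell area covered by stained E-selectin grains.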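 As to nuclei count: 100% = median nuclei count of all wells on the same plate.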 The conditions noted are these: HUVEC TNFalpha-induced E-selectin immunofluorescence imaging, at 2 µM; inhibition: stronger effect = higher value; nuclei count: measured here: cell number, toxicity.
In test [4] the target is Voltage-gated potassium channel subunit beta-2 (Rattus norvegicus) (UniProt P62483). As to the kind of experiment: KvBeta enzyme negative modulators, primary screen, biochemical, NADPH fluorescence (AID 622;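 active = fluorescence slope higher than the sample average by over 3 SD, cut at about -0.22 in these data, passing the limit was not always enough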;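 also: slope of raw intensity against log time taken from 70 to 1610 s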). Particulars: recombinant KvBeta, 4-cyanobenzaldehyde reduction, at 10 µM, stronger effect = higher value.
Test [5] has the same target. As to the kind of experiment: KvBeta positive modulators, primary screen, biochemical, NADPH fluorescence (AID 623;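 active = NADPH fluorescence slope more negative than the mean of all samples by about 3 SD, 99.7% confidence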;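 also: fluorescence intensity change per second fitted from 20 to 320 s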). Particulars: Recombinant KvBeta, NADPH fluorescence decrease slope, 10 min; at 10 µM; stronger effect = lower value.
Test [6] addresses Alpha-2C adrenergic receptor (Homo sapiens) (UniProt P18825). Put plainly: modulators of alpha2C/GIRK thallium flux, primary screen, cell-based, HEK293 alpha2C/GIRK1/2 (AID 624;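 active = fluorescence slope after compound addition differing from the mean of all screened samples at 99.7% confidence, in either direction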;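 also: slope of fluorescence ratio to pre-addition baseline per second over 15 to 24 s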). The conditions noted are these: thallium flux BTC fluorescence, at 10 µM, actives lie on both sides.
A short description of test [7]: inhibitors of larval lipid processing in zebrafish, primary screen, whole organism, PED6 fluorescence, gall bladder and intestine (AID 686;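 active = a full or partial loss of lipid-probe fluorescence in the fish gall bladder, intestine or both, judged by eye; inactive = no fluorescence loss, or compound toxic to the fish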;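 also: larvae 5 to 7 days old with five fish per well; signal comes from phospholipase A2 cleavage of quenched PED6 carried via bile; overnight exposure to compound and PED6 before scoring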). Particulars: Zebrafish larvae PED6 lipid processing, fluorescence scoring; screened at 20 µM (by protocol). The method, boiled down:
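System: live zebrafish larvae aged 5-7 days, whole organism; measure: graded gall bladder and intestinal fluorescence inhibition per well; incubation: overnight exposure; reagent: ingested quenched lipid PED6 at 100 nM; signal: By-eye fluorescence microscopy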

A short description of test [8]: inhibitors of Sendai virus-induced IRF3 signaling, primary screen, TLR/RLR signaling modifier project, cell-based, Sendai virus stimulus, luciferase, 10K MLSCN set (AID 602276;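 active = inhibition at or above 50% at 10 µM; inactive = inhibition below 50%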;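 also: firefly luciferase from ISG56 promoter only with Renilla not read in this screen; 0% = Sendai virus plus DMSO and 100% = medium plus DMSO without virus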). The conditions noted are these: HEK293 RL24 IRF3 luciferase reporter, at 10 µM, stronger effect = higher value. (A reporter such as luciferase makes a cellular process visible.)
The nature of test [9]: inhibitors of poly I:C-induced TLR3 signaling, primary screen, cell-based, poly I:C stimulus, luciferase, 10K MLSCN set (AID 602277;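 active = inhibition of the reporter signal at or above 50%; inactive = inhibition below 50%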). The conditions noted are these: HEK293-TLR3 RL24 IRF3 luciferase reporter, at 10 µM, stronger effect = higher value.

Activity calls are given as the source filed them.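 The calls were made as follows, unless noted: active = visually confirmed hit in the image check and inhibition above 20%; inconclusive = visually confirmed hit but inhibition not above 20%; inactive = no visual hit in the image check.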

Voltage-gated potassium channel subunit beta-2 (Rattus norvegicus), sequence (P62483 whole entry, looked up): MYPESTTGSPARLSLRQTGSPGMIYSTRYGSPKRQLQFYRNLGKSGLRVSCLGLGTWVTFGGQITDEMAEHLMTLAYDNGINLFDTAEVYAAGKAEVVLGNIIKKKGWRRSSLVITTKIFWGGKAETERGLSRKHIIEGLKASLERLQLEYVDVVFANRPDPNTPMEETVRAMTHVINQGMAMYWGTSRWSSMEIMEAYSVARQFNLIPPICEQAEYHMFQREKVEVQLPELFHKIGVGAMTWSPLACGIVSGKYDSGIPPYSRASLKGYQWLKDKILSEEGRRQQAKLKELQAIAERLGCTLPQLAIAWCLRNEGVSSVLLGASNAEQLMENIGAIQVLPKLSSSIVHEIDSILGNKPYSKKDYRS
Alpha-2C adrenergic receptor (Homo sapiens), sequence (P18825 whole entry, looked up): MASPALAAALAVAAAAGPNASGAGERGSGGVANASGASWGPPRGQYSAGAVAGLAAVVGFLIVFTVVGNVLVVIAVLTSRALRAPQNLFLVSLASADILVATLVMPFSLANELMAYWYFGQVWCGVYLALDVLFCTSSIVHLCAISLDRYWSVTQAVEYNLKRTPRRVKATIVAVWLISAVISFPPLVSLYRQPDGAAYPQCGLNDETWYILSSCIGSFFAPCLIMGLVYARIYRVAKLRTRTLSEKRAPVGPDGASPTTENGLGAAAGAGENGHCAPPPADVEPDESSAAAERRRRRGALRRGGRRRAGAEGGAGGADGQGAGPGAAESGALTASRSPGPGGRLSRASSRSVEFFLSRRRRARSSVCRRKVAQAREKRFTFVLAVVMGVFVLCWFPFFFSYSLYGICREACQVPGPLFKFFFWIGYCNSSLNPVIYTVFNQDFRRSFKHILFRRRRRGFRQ

By inhibition is commonly meant the change of the read-out against control, counted positive when it falls. In the case of `CCOC(=O)c1oc2cc(OCC(N)=O)ccc2c(=O)c1-c1ccc(OC)c(OC)c1`, in test [1], the cell count came to 411. Besides, the inhibition was 8.1% (inactive) in test [1], -114% (inactive) in test [3], 19.4% (inactive) in [8] and 22.5% (inactive) in [9]. The inhibition of aggregation in test [2] was -10.4% (inactive). The nuclei count is 106% in [2] and 102% in test [3]. In addition, the fluorescence slope in test [4] is -0.445 (inactive). Further, in test [5], the NADPH fluorescence slope was -0.000137 (inactive). In [6], the slope is 0.0045 (inactive). Also, the outcome in test [7] was inactive.

As for `CC(=O)Nc1ccc(NC(=O)Cn2cnc3c(cnn3C(C)(C)C)c2=O)cc1`, the cell count in test [1] was determined as 586. In addition, the inhibition in [1] was -3.3% (inactive); in test [3], 0.5% (inactive); in test [8], 2.03% (inactive); in test [9] it was 2.5% (inactive). For the same compound, the inhibition of aggregation in test [2] was 8.4% (inactive). The nuclei count is 104% in test [2] and 111% in test [3]. For the same compound, the fluorescence slope in test [4] is -0.37 (inactive). Moreover, in [5], the NADPH fluorescence slope was -4e-05 (inactive). In test [6], the slope is 0.00604 (inactive). Besides, the compound was called inactive in test [7].

`COc1ccc(NC(=O)CSc2ccccn2)cc1OC`: in test [1], the cell count came to 554. Also, the inhibition in test [1] was -42.2% (inactive); in test [3], 10.4% (inactive); in test [8], -19.5% (inactive); in test [9] it was -27.7% (inactive). The inhibition of aggregation in test [2] was 5.1% (inactive). Further, the figures for the nuclei count in test [2] and in test [3] were 107% and 88.2%, respectively. Moreover, in test [4], the fluorescence slope was -0.384 (inactive). Besides, the NADPH fluorescence slope in test [5] is -1.5e-05 (inactive). Also, the slope in [6] is 0.00501 (inactive). Moreover, the outcome in test [7] was inactive.

Turning to `Cc1ccc(C(O)c2nc3ccccc3n2C(C)C)cc1` (stereo not drawn), the cell count in test [1] was determined as 304. Besides, the inhibition in test [1] is -3.7% (inactive); in test [3] it was 28.8% (inactive); in test [8], 20% (inactive); in [9] it was 11.8% (inactive). For the same compound, the inhibition of aggregation in [2] was 11% (inactive). For the same compound, the nuclei count in test [2] came to 91.7%; in [3] it was 86.7%. Also, in test [4], the fluorescence slope is -0.418 (inactive). Besides, the NADPH fluorescence slope in test [5] is -1.7e-05 (inactive). Moreover, in test [6], the slope is 0.00388 (inactive). The result in test [7] was inactive.

`Cc1ccc2[nH]c3c(=O)n(CCCN4CCN(C)CC4)cnc3c2c1`: in [1], the cell count was 478. In addition, the inhibition in test [1] was 1% (inactive); in test [3], -36.8% (inactive); in [8], 1.24% (inactive); in test [9] it was 22.2% (inactive). Moreover, the inhibition of aggregation in test [2] was -13.7% (inactive). In addition, the nuclei count was found to be 105% in [2] and 115% in [3]. In addition, the fluorescence slope in test [4] was -0.38 (inactive). For the same compound, in [5], the NADPH fluorescence slope is -2.9e-05 (inactive). Also, the slope in test [6] was 0.0053 (inactive). For the same compound, the compound was classed as inactive in [7].

As to `O=C(CSc1nc2ccccc2[nH]1)N1CCCCC1`, in test [1], the cell count is 433. Moreover, the inhibition in [1] is 0.5% (inactive); in test [3] it was 13.2% (inactive); in test [8] it was -14.8% (inactive); in test [9] it was -73.7% (inactive). Besides, the inhibition of aggregation in test [2] was 16% (inactive). Besides, the figures for the nuclei count in test [2] and in test [3] were 102% and 99.3%, respectively. Moreover, the fluorescence slope in [4] is -0.435 (inactive). Further, the NADPH fluorescence slope in test [5] is -3.6e-05 (inactive). For the same compound, the slope in test [6] was 0.00459 (inactive). The compound was classed as inactive in [7].

Consider `COc1ccc(S(=O)(=O)NCCCN2CCOCC2)c2ccccc12`, for which the cell count in test [1] came to 674. The inhibition was -3.5% (inactive) in test [1], -82.6% (inactive) in test [3], 14.4% (inactive) in [8] and 19.6% (inactive) in [9]. For the same compound, in [2], the inhibition of aggregation is -7.8% (inactive). Further, the nuclei count in test [2] stood at 102%; in test [3], 100%. Moreover, the fluorescence slope in test [4] was -0.356 (inactive). Further, in test [5], the NADPH fluorescence slope was -3.4e-05 (inactive). In addition, the slope in [6] was 0.00569 (inactive). Further, the compound was called inactive in test [7].

As to `c1n[nH]c(SCCCCSc2ncn[nH]2)n1`, the cell count in test [1] was 512. Moreover, the inhibition is -30.6% (inactive) in test [1], 24% (inactive) in [3], 15.9% (inactive) in test [8] and 13% (inactive) in [9]. The inhibition of aggregation in test [2] is -15.1% (inactive). Besides, the results for the nuclei count in [2] and in [3] were 108% and 113%, respectively. The fluorescence slope in test [4] is -0.452 (inactive). Further, the NADPH fluorescence slope in [5] was -7e-05 (inactive). The slope in test [6] is 0.00417 (inactive). For the same compound, the outcome in [7] was inactive.

As for `COc1cc2c(cc1NC(=O)CSc1nnc(Cc3cccs3)n1C)oc1ccccc12`, in [1], the cell count was found to be 368. For the same compound, the inhibition in [1] was 4.7% (inactive); in [3], -30.5% (inactive); in test [8], 13.9% (inactive); in test [9], 5.76% (inactive). Moreover, the inhibition of aggregation in test [2] is 9.3% (inactive). Besides, the nuclei count came to 104% in test [2] and 112% in [3]. Besides, the fluorescence slope in [4] was -0.45 (inactive). In test [5], the NADPH fluorescence slope was -0.000107 (inactive). Besides, the slope in test [6] was 0.00401 (inactive). The call in test [7] was inactive.

For the compound `CN(C)c1nc(Oc2ccc(N)cc2)nc(N(C)C)n1`, the cell count in test [1] was 362. In addition, the inhibition in test [1] was 2.1% (inactive); in test [3] it was 27% (inactive); in test [8] it was -1.54% (inactive); in test [9] it was -2.53% (inactive). Besides, the inhibition of aggregation in test [2] is 15.5% (inactive). The values for the nuclei count in test [2] and in [3] were 94.2% and 92%, respectively. In [4], the fluorescence slope was -0.379 (inactive). In addition, the NADPH fluorescence slope in [5] was -7.9e-05 (inactive). Moreover, the slope in [6] was 0.00462 (inactive). Further, the outcome in [7] was inactive.

As to `COc1ccc(S(=O)(=O)NCCSCc2ccco2)cc1Cl`, the cell count in test [1] came to 362. For the same compound, the inhibition in [1] was 4.4% (inactive); in [3], 13.2% (inactive); in test [8], 20.4% (inactive); in [9], 19.9% (inactive). Also, the inhibition of aggregation in test [2] is 13% (inactive). Moreover, the values for the nuclei count in [2] and in [3] were 94% and 108%, respectively. Besides, the fluorescence slope in test [4] was -0.424 (inactive). In addition, the NADPH fluorescence slope in test [5] was -6.4e-06 (inactive). Further, the slope in test [6] was 0.00484 (inactive). Moreover, the outcome in test [7] was inactive.

Take `COc1ccccc1-n1nnnc1SCc1cc2c(cc1Br)OCO2`: the cell count in test [1] was 319. The inhibition in test [1] was -4.5% (inactive); in test [3] it was -168% (inactive); in test [8] it was 19.6% (inactive); in [9], 22.9% (inactive). Further, in test [2], the inhibition of aggregation is -1.1% (inactive). The nuclei count in test [2] was 90.3%; in test [3] it was 130%. The fluorescence slope in [4] was -0.437 (inactive). Moreover, the NADPH fluorescence slope in test [5] was -4.6e-05 (inactive). Also, the slope in [6] is 0.00645 (inactive). For the same compound, in test [7], the compound was called inactive.

In the case of `COc1ccc(C(=O)CSc2nnc(-c3ccc(C)cc3)o2)cc1`, the cell count in test [1] turned out to be 419. Further, the inhibition in test [1] is 11.2% (inactive); in test [3], -69.4% (inactive); in [8] it was -16.3% (inactive); in test [9] it was -18.5% (inactive). Moreover, the inhibition of aggregation in test [2] is -14.9% (inactive). Moreover, the nuclei count came to 109% in [2] and 112% in test [3]. Also, the fluorescence slope in test [4] was -0.371 (inactive). Besides, in test [5], the NADPH fluorescence slope was -1.3e-05 (inactive). In [6], the slope was 0.00862 (inactive). The compound was classed as inactive in test [7].

Turning to `CC(=O)NC(C)C(=O)OCc1ccc(Cl)cc1Cl` (stereo not drawn), the cell count in test [1] amounted to 478. For the same compound, the inhibition in [1] is -21.6% (inactive); in test [3] it was -22.9% (inactive); in test [8] it was 10.8% (inactive); in test [9] it was 12.4% (inactive). Moreover, in test [2], the inhibition of aggregation was -3.7% (inactive). For the same compound, the nuclei count was determined as 74.8% in [2] and 134% in test [3]. Besides, the fluorescence slope in test [4] was -0.467 (inactive). Also, the NADPH fluorescence slope in test [5] was -5.2e-05 (inactive). Further, the slope in test [6] is 0.00444 (inactive). Also, the compound was called inactive in test [7].
